Source: ChEMBL document CHEMBL1147806, “Structure-activity relationship studies on UK-2A, a novel antifungal antibiotic from Streptomyces sp. 517-02. Part 5: Roles of the 9-membered dilactone-ring moiety in respiratory inhibition” (2006)
In brackets after ≈: the same amount, converted by molar mass.

Legend:
Rhodotorula mucilaginosa = experiment: Antifungal activity against Rhodotorula mucilaginosa IFO 0001; assay type: functional
In short: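 Compounds dissolved in DMF; MIC by serial 2-fold agar dilution on Sabouraud dextrose agar, read after 48 h cultivation at 25 °C.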

Bos taurus = organism: Bos taurus; experiment: Respiratory inhibition in bovine heart submitochondrial particles; assay type: functional
In short: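 Bovine heart submitochondrial particles prepared by the Matsuno-Yagi and Hatefi method; uncoupler-stimulated respiration with 10 mM succinate as substrate, oxygen consumption followed by oxygen electrode at 25 °C.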

| Structure (SMILES) | MIC (Rhodotorula mucilaginosa) | pI50 (Bos taurus) |
| --- | --- | --- |
| CCCCCCCCOC(=O)CC[C@H](NC(=O)c1nccc(OC)c1O)C(=O)OCCCCCCCC | > 100 µg/mL | 5.7 |
| CCCCCCOC(=O)CC[C@@H](NC(=O)c1nccc(OC)c1O)C(=O)OCCCCCC | 100 µg/mL (≈ 214 µM) |  |
| CCCCCCOC(=O)C[C@H](NC(=O)c1ccc(OC)c(OC)c1O)C(=O)OCCCCCC | > 100 µg/mL | 4.9 |
| CCCCCCOC(=O)CC[C@H](NC(=O)c1cccc(NC=O)c1O)C(=O)OCCCCCC | > 100 µg/mL | 7.1 |
| CCCC[C@H]1C(=O)O[C@H](C)[C@H](NC(=O)c2cccc(NC=O)c2O)C(=O)O[C@@H](C)[C@@H]1OC(=O)CC(C)C [ANTIMYCIN A3] | 0.39 µg/mL (≈ 0.749 µM) | 7.4 |

The next lines start with results.

| MIC (Rhodotorula mucilaginosa) | Structure (SMILES) | pI50 (Bos taurus) |
| --- | --- | --- |
| 100 µg/mL (≈ 221 µM) | CCCCCCOC(=O)C[C@H](NC(=O)c1nccc(OC)c1O)C(=O)OCCCCCC |  |
| 50 µg/mL (≈ 101 µM) | CCCCCCCOC(=O)CC[C@H](NC(=O)c1nccc(OC)c1O)C(=O)OCCCCCCC |  |
| 100 µg/mL (≈ 201 µM) | CCCCCCOC(=O)C[C@H](NC(=O)c1cc(O)c(OC)c(OC)c1O)C(=O)OCCCCCC | 5 |
| < 0.1 µg/mL | COc1ccnc(C(=O)N[C@H]2COC(=O)[C@H](Cc3ccccc3)[C@@H](OC(=O)C(C)C)[C@H](C)OC2=O)c1O | 6 |
| 3.13 µg/mL (≈ 6.71 µM) | CCCCCCOC(=O)CC[C@H](NC(=O)c1nccc(OC)c1O)C(=O)OCCCCCC | 6 |
| 12.5 µg/mL (≈ 28.5 µM) | CCCCCOC(=O)CC[C@H](NC(=O)c1nccc(OC)c1O)C(=O)OCCCCC |  |
